KCNQ1 block – inhibitors of human KCNQ1 potassium channel | P51787 | CHO-K1 KCNQ1, FluxOR thallium flux fluorescence; hits give high values | B-score at 10 µM | 310,000 tested, 1.3% active | AID 2642;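 active = compounds whose thallium flux B-score, printed positive for inhibition, exceeds three library SD while starting fluorescence stays within three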;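 also: channel opened by potassium depolarization with thallium stimulus after 20 min compound exposure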
KCNK3 inh – human KCNK3 channel inhibition, primary screen; 340,000 tested, 0.84% active; AID 602410; O14649; B-score at 10 µM; CHO-KCNK3 thallium flux, FluxOR fluorescence; hits give low values;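 active = B-score under library mean minus 4 SD, starting fluorescence ratio at most library mean plus 5 SD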;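 also: more negative B-score means stronger inhibition of thallium flux through KCNK3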
KCNQ1 pot – potentiates or activates the human KCNQ1 potassium channel; P51787; CHO-K1 KCNQ1, thallium flux FluxOR fluorescence; hits give high values; B-score at 10 µM; 310,000 tested, 0.35% active;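 active = fluorescence ratio B-score, a plate-corrected score, at least three library SD, with initial intensity B-score within 5 SD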
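assay system = CHO-K1 cells stably expressing KCNQ1 | medium = assay buffer, equal DMSO in all wells | timing = 37 °C overnight plating, 90-min dark dye load, 20-min compound pretreatment | measured by = kinetic FluxOR thallium fluorescence, 10-s 1-Hz baseline, 110-s post-stimulus read | measure = fluorescence change relative to baseline, converted to B score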
hERG protect – hERG (human) protection from proarrhythmic block; AID 1511; CHO-hERG, FluxOR thallium flux, dofetilide IC70 present; 310,000 tested, 0.51% active; Q12809; activation (rescue from dofetilide block), less the hit threshold, % at 10 µM;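 active = activation above the mean of controls blocked by dofetilide plus 5 SD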;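 also: thallium influx through hERG after potassium depolarization seen as dye fluorescence rise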
Target sequence (Q12809 whole entry, looked up): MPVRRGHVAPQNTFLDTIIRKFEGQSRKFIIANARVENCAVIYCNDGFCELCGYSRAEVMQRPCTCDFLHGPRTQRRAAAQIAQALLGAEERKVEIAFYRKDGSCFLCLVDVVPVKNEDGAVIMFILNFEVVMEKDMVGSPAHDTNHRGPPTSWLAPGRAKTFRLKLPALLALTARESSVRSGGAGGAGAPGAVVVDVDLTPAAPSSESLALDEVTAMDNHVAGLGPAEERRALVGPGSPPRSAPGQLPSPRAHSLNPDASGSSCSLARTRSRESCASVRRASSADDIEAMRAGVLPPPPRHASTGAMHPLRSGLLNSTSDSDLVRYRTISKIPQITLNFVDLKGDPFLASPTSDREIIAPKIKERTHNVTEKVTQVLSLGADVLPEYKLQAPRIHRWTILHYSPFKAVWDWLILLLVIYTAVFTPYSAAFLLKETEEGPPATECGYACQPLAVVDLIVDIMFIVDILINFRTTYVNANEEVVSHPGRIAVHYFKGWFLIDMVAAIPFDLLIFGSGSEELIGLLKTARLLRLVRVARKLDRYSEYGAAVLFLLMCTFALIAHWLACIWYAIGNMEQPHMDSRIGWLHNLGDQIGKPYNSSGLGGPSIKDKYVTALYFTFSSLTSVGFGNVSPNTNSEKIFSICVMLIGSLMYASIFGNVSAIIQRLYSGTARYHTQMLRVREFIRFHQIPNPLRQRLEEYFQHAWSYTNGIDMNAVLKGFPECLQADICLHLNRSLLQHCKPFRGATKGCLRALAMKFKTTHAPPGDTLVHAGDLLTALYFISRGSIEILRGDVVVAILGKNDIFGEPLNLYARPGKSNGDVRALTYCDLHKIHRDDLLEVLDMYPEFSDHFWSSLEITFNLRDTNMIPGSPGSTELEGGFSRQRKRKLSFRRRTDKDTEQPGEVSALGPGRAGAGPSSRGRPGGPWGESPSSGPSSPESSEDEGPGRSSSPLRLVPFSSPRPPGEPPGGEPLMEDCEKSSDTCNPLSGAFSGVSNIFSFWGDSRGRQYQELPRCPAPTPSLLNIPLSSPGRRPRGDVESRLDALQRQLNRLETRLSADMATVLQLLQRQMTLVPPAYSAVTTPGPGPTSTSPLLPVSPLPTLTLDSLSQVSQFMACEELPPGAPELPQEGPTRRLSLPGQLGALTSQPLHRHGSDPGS
KCNK9 block – blocks the human KCNK9 two-pore domain potassium channel | Q9NPC2 | HEK293 KCNK9, FluxOR thallium flux fluorescence; hits give low values | B-score at 10 µM | 310,000 tested, 1.2% active;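 active = ratio B-score over 3 SD below the library mean, with starting fluorescence within 5 SD of its mean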;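 also: negative B-score means less thallium flux so channel inhibition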
KCNQ1 block val – reconfirmed blocker of the human KCNQ1 potassium channel; inhibition, % at 10 µM; KCNQ1 cell line, FluxOR thallium flux fluorescence; AID 588353; 1,600 tested, 93% active; shares compounds with KCNQ1 block;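 active = primary screen active, with duplicate mean exceeding buffer control mean plus 3 SD of buffer wells, cut at about 28% in these data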;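 also: 0% = buffer control ratio and 100% = XE991 inhibitor control ratio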
CHO Tl flux – KCNQ1 inhibitor counter-screen hit in parental CHO cells | parental CHO-K1, FluxOR thallium flux fluorescence ratio; hits give low values; zero means no signal rise above baseline | fluorescence ratio (Tl flux) at 10 µM | AID 588366 | shares compounds with KCNQ1 block | 1,600 tested, 21% active;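 active = mean of duplicate thallium-flux fluorescence ratios in parental host cells more than 5 SD below the buffer control mean, cut at about 0.38 in these data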;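 also: ratio is peak minus minimum fluorescence divided by baseline fluorescence; actives read low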
KCNQ1 APC inh – confirmation of human KCNQ1 potassium channel inhibitors by electrophysiology. shares compounds with KCNQ1 block. KCNQ1-CHO cells, automated patch clamp current. calls only at 10 µM. 490 tested, 20% active;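 active = KCNQ1 current drop exceeding 3 SD of negative control wells, seen in both duplicate runs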;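 also: steady state current during a 2 s step from -80 to +40 mV; negative values mean current inhibition and positive values mean potentiation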
KCNQ2 spec – KCNQ1 inhibitor that also blocks rat KCNQ2 channel; shares compounds with KCNQ1 block; KCNQ2 cells, FluxOR thallium flux fluorescence; inhibition, % at 10 µM; 1,600 tested, 71% active; AID 651746;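 active = mean percent inhibition of the KCNQ2 thallium signal more than 5 SD above the buffer-only control wells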;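 also: KCNQ2 expressed in CHO cells; 0% = buffer control wells and 100% = XE-991 inhibitor control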
KCNQ1 KCNE1 spec – KCNQ1 inhibitor that also blocks human KCNQ1/KCNE1 channel. AID 652147. 1,600 tested, 77% active. inhibition, % at 10 µM. shares compounds with KCNQ1 block. KCNQ1/KCNE1 cells, FluxOR thallium flux fluorescence;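 active = mean percent inhibition of duplicate wells above the buffer-only control mean plus 3 SD of those controls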;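 also: 0% = buffer only wells and 100% = XE-991 inhibitor control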
* marks the source's active call; other numbers are inactive results; i = inactive; . = not tested or not shown; + = active, no number. Rows were chosen to be rich in hits. Some 3.1% of all compounds tested hit in one or more screens of this group.

SMILES	KCNQ1 block	KCNK3 inh	KCNQ1 pot	hERG protect	KCNK9 block	KCNQ1 block val	CHO Tl flux	KCNQ2 spec	KCNQ1 KCNE1 spec	others
CC(C)c1nc(SCC(=O)N2c3ccccc3CC2C)c2ccccc2n1 (configuration not stated)	9*	i	i	-12	i	74*	0.38*	96%*	72%*
CC(=O)Nc1cccc(-c2csc(NCc3ccccc3)n2)c1	i	i	i	-3	i	.	.	.	.
COc1ccc(C(=O)N2CCC3(CC2)NCCc2[nH]cnc23)cc1	i	i	i	-6	i	.	.	.	.
O=C(NNC(=O)c1ccc([N+](=O)[O-])cc1Cl)c1ccncc1	i	i	i	-6	i	.	.	.	.
Cc1ccc(OCC(O)Cn2c(=N)n(Cc3ccccc3)c3ccccc32)cc1 (configuration not stated)	8*	i	i	-28	i	78*	0.41	93%*	36%*
COc1ccc(C(=O)COC(=O)C2CCN(c3ccc(C(F)(F)F)cn3)CC2)c(OC)c1	.	i	.	.	.	.	.	.	.
O=C(c1ccc(F)cc1)N1CCC(C(=O)N2CCN(c3ncccn3)CC2)CC1	.	i	.	.	.	.	.	.	.
Cc1cc2cc3c(cc2nc1SCC(=O)N1c2ccccc2CC1C)OCO3 (configuration not stated)	6*	i	i	-4	i	100*	0.35*	78%*	90%*
Cc1ccc(C)c(OCc2cc(C(=O)N3CCN(c4ccccc4)CC3)no2)c1	7*	i	i	-4	i	74*	0.44	98%*	65%*
COc1ccc(Cl)cc1C(=O)Nc1ccc(NC(C)=O)cc1	i	i	i	-2	i	.	.	.	.
C=C1C(=O)O[C@H]2C[C@]3(C)C([C@@H](OC(=O)/C(C)=C/C)[C@H]12)[C@](C)(O)CC[C@H]3O (some centres not stated)	i	i	i	-4	i	.	.	.	.
CCCCOc1cccc(C2C(C(=O)c3ccc(C)o3)=C(O)C(=O)N2c2nnc(C)s2)c1 (configuration not stated)	9*	i	i	-12	i	146*	0.34*	105%*	i
O=C(COC(=O)CNC(=O)c1ccc(Cl)c([N+](=O)[O-])c1)NC(=O)CN1CCCC1=O	i	i	i	-17	i	.	.	.	.
Cc1csc2ncnc(N3CCN(S(=O)(=O)c4cccc(C(F)(F)F)c4)CC3)c12	19*	i	i	-13	i	134*	0.43	113%*	130%*	KCNQ1 APC inh=i
COc1ccc(N2C(=O)c3ccccc3C2O)cc1 (configuration not stated)	i	i	i	-4	i	.	.	.	.
c1ccc(-c2csc3ncnc(NCC4COc5ccccc5O4)c23)cc1 (configuration not stated)	9*	i	i	-11	i	151*	0.35*	132%*	+
COc1ccc(N/C=C2\CCc3ccccc3C2=O)cc1	6*	i	i	-20	i	50*	0.69	112%*	114%*
Cc1ccc(C(=O)NN2C(=O)C3C(C2=O)C2C=CC3C23CC3)cc1 (configuration not stated)	i	i	i	-7	i	.	.	.	.
O=C(CN1CCN(S(=O)(=O)c2ccc(Br)cc2)CC1)N/N=C/c1cccnc1	i	i	i	-10	i	.	.	.	.
CN(Cc1ccc(Cl)cc1Cl)C(=O)c1cccc(S(=O)(=O)N2CCN(c3ccccc3)CC2)c1	6*	i	i	-11	i	92*	0.43	90%*	68%*	KCNQ1 APC inh=i
OCCN(Cc1ccccc1)c1ncnc2sccc12	i	i	i	-11	i	.	.	.	.
Cc1c(C(=O)Nc2c(F)cccc2F)sc2ncnc(N3CCN(c4ccccc4)CC3)c12	7*	i	i	-15	i	64*	0.45	104%*	88%*
CCCCNC(=O)c1cn(C)c2ccc(S(=O)(=O)N3CC(C)CC(C)C3)cc2c1=O (configuration not stated)	i	i	i	-8	i	.	.	.	.
COc1ccc(-c2nc(-c3ccc(NC(=O)c4ccncc4)cc3)no2)cc1OC	12*	i	i	-10	i	0	0.48	71%*	i
COc1ccc(C(=O)/C=C/c2cc(OC)c(O)c(OC)c2)c(F)c1	i	i	i	-10	i	.	.	.	.
SMILES	KCNQ1 block	KCNK3 inh	KCNQ1 pot	hERG protect	KCNK9 block	KCNQ1 block val	CHO Tl flux	KCNQ2 spec	KCNQ1 KCNE1 spec	others
O=C(CC1C(=O)NCCN1C(=O)Nc1ccccc1)Nc1cc(Cl)cc(Cl)c1 (configuration not stated)	i	i	i	-12	i	.	.	.	.
CCCCCOc1ccc(Br)cc1CSC(=N)N	9*	i	i	-27	i	125*	0.37*	86%*	94%*
O=C(N/N=C/c1ccc(Cl)cc1)c1cc(-c2cccnc2)nc2ccccc12	i	i	i	-4	i	.	.	.	.
CCOc1ccc(N(CC(=O)NC2CC3CCC2C3)S(=O)(=O)c2ccc(C)cc2)cc1 (configuration not stated)	8*	i	i	-8	i	100*	0.46	94%*	100%*	KCNQ1 APC inh=+
CC(N=c1ccccn1C(=O)Nc1ccc(Cl)cc1)c1ccco1 (configuration not stated)	10*	.	i	-7	i	62*	0.49	61%*	i
COC(=O)c1ccc(Oc2nc(NC(C)(C)C)nc(N3CCOCC3)n2)cc1	i	.	i	-14	i	.	.	.	.
Cc1cccc(C)c1OCc1cc(C(=O)N2CCC(c3ccncc3)CC2)no1	7*	i	i	-22	i	113*	0.52	69%*	35%*	KCNQ1 APC inh=i
Cc1nc2ccc(NS(=O)(=O)c3ccc4c(c3)OCCO4)cc2s1	10*	i	i	-8	i	98*	0.49	69%*	90%*	KCNQ1 APC inh=i
Cc1cc(C(=O)NC2CCCc3c2cnn3-c2ccc(C)c(C)c2)n(C)n1 (configuration not stated)	11*	i	i	-15	i	102*	0.47	91%*	84%*	KCNQ1 APC inh=i
C[C@@H](NCCCn1cnc2c(OCc3ccccc3)ncnc21)c1cccc2ccccc12	.	i	.	.	.	.	.	.	.
COc1cc(NC(=S)NCCC(c2ccccc2)c2ccccc2)cc(OC)c1	6*	i	i	-10	i	.	.	.	.

Bioassay records: PubChem, Johns Hopkins Ion Channel Center
